Source: ChEMBL document CHEMBL1275434, “In vitro evaluation of CBR-2092, a novel rifamycin-quinolone hybrid antibiotic: studies of the mode of action in Staphylococcus aureus” (Antimicrob Agents Chemother, 2008)
≈ marks a conversion by molar mass, not a printed value. Calls of active or inactive are those of the source. The calls are words filed in the database; no cut-off is given here.

Key:
Staphylococcus aureus [1] = assay: Inhibition of DNA synthesis in rifamycin-resistant Staphylococcus aureus CB370 harboring rpoB H481Y mutant gene assessed as [methyl-3H]thymidine incorporation at 0.032 ug/ml; format: functional, organism-based
Outline: (§1)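 Macromolecular synthesis time course in S. aureus, measuring incorporation of [methyl-3H]thymidine (DNA), [5,6-3H]uridine (RNA) or [2,3-3H]D-alanine (cell wall). At each time point, incorporation is expressed as percent of the DMSO-treated control culture. Incorporation at time zero is set to 100%.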

Staphylococcus aureus [2] = assay: Antimicrobial activity against Staphylococcus aureus CB1952 harboring rpoB S486L, gyrA […], gyrA E88Q, gyrA G532S, parC S80F, parC E84L mutant genes selected after CBR-2092 exposure for 21 days; format: functional; settings: CB1952, 504 h
Staphylococcus aureus [3] = assay: Antimicrobial activity against rifampin-sensitive Staphylococcus aureus CB190 harboring rpoB H472 mutant gene by broth microdilution method; format: functional
Outline: (§2)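 CLSI broth microdilution MIC in cation-adjusted Mueller-Hinton (MHII) broth supplemented with 0.002% (vol/vol) polysorbate 80, included to limit compound loss to plastic surfaces.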

Staphylococcus aureus [4] = assay: Antimicrobial activity against Staphylococcus aureus CB812 harboring rpo B H481Y and gyrA S84L mutant genes by broth microdilution method; format: functional; outline: as §2
[5] = Inhibition of Staphylococcus aureus RpoB H481Y mutant
Outline: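 Recombinant S. aureus σA RNA polymerase holoenzyme carrying RpoB H481Y. Single-round transcription of the pGL2B-T7A1-G-less template. The 272-nt G-less RNA product is quantified by gel electrophoresis. IC50 is the concentration that inhibits 50% of product formed without inhibitor.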

Staphylococcus aureus [6] = assay: Antimicrobial activity against rifampin-sensitive Staphylococcus aureus CB190 harboring rpo BH481D mutant gene by broth microdilution method; format: functional; outline: as §2
Staphylococcus aureus [7] = assay: Antimicrobial activity against Staphylococcus aureus CB809 harboring rpoB H481Y and parC S80F mutant genes by broth microdilution method
Staphylococcus aureus [8] = assay: Inhibition of RNA synthesis in rifamycin-resistant Staphylococcus aureus CB370 harboring rpoB H481Y mutant gene assessed as [5,6-3H]uridine incorporation at 0.032 ug/ml; format: functional, organism-based; outline: as §1
Staphylococcus aureus [9] = assay: Antimicrobial activity against rifampin-sensitive Staphylococcus aureus CB190 harboring rpoB A477V mutant gene by broth microdilution method; format: functional; outline: as §2
Staphylococcus aureus [10] = assay: Antimicrobial activity against rifampin-sensitive Staphylococcus aureus CB190 harboring rpoB E473 mutant gene by broth microdilution method; format: functional; outline: as §2
Staphylococcus aureus [11] = assay: Inhibition of protein synthesis in quinolone-resistant Staphylococcus aureus CB814 harboring gyrA S84L and parC S80F mutant genes assessed as decrease in L-[3,4,5-3H]leucine incorporation at 0.032 ug/ml; format: functional, organism-based
Outline: (§3)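 Time-course radiolabel incorporation in S. aureus cultures with test agent. Precursors: [methyl-3H]thymidine (DNA), [5,6-3H]uridine (RNA), L-[3,4,5-3H]leucine (protein), [2,3-3H]D-alanine (cell wall). At each time point, incorporation with agent is expressed relative to the DMSO-treated control culture as percent incorporation. Time-zero incorporation is set to 100%.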

Staphylococcus aureus [12] = assay: Antimicrobial activity against rifampin-sensitive Staphylococcus aureus CB190 harboring rpoB D471G mutant gene by broth microdilution method; format: functional; outline: as §2
Staphylococcus aureus [13] = assay: Antimicrobial activity against rifampin-sensitive Staphylococcus aureus CB190 harboring rpoB N474K mutant gene by broth microdilution method; format: functional; outline: as §2
Staphylococcus aureus [14] = assay: Inhibition of cell wall synthesis in rifamycin-resistant Staphylococcus aureus CB370 harboring rpoB H481Y mutant gene assessed as [2,3-3H]D-alanine incorporation at 0.032 ug/ml; format: functional, organism-based; outline: as §1
Staphylococcus aureus [15] = assay: Antimicrobial activity against Staphylococcus aureus CB370 harboring rpoB H481Y mutant gene; format: functional
Staphylococcus aureus [16] = assay: Antimicrobial activity against Staphylococcus aureus CB1953 harboring rpoB H481Y, gyrA S84L, gyrA V598I, parC S80F, parC R570H mutant genes selected after CBR-2092 exposure for 7 days; format: functional; settings: CB1953, 168 h
Staphylococcus aureus [17] = assay: Antimicrobial activity against rifampin-sensitive Staphylococcus aureus CB190 harboring rpoB D471Y mutant gene by broth microdilution method; format: functional; outline: as §2
Staphylococcus aureus [18] = assay: Inhibition of DNA synthesis in quinolone-resistant Staphylococcus aureus CB814 harboring gyrA S84L and parC S80F mutant genes assessed as decrease in [methyl-3H]thymidine incorporation at 0.032 ug/ml; format: functional, organism-based; outline: as §1
Staphylococcus aureus [19] = assay: Antimicrobial activity against rifampin-sensitive Staphylococcus aureus CB190 harboring rpoB H481N mutant gene by broth microdilution method; format: functional; outline: as §2
Staphylococcus aureus [20] = assay: Antimicrobial activity against Staphylococcus aureus CB1947 harboring rpoB H481Y, gyrA S84L, E697 deficient gyrA, parC G167V mutant genes selected after CBR-2092 exposure for 20 days; settings: CB1947, 480 h
Staphylococcus aureus [21] = assay: Inhibition of cell wall synthesis in quinolone-resistant Staphylococcus aureus CB814 harboring gyrA S84L and parC S80F mutant genes assessed as decrease in [2,3-3H]D-alanine incorporation at 0.032 ug/ml; format: functional, organism-based; outline: as §1
Staphylococcus aureus [22] = assay: Inhibition of DNA synthesis in Staphylococcus aureus CB190 assessed as decrease in [methyl-3H]thymidine incorporation at 0.032 ug/ml; format: functional, organism-based
Staphylococcus aureus [23] = assay: Antimicrobial activity against Staphylococcus aureus CB811 harboring quinolone-resistant gyrA S84L mutant gene by broth microdilution method; format: functional; outline: as §2
Staphylococcus aureus [24] = assay: Antimicrobial activity against Staphylococcus aureus CB1884; format: functional
Staphylococcus aureus [25] = assay: Antimicrobial activity against Staphylococcus aureus CB815 harboring rpoB H481Y, gyrA S84L and parC S80F mutant genes by broth microdilution method
Staphylococcus aureus [26] = assay: Antimicrobial activity against rifampin-sensitive Staphylococcus aureus CB190 by broth microdilution method; format: functional; outline: as §2
Staphylococcus aureus [27] = assay: Antimicrobial activity against Staphylococcus aureus CB1954 harboring rpoB H481Y, gyrA S84L, K809 deficient gyrA, parC S80F, parC A523D mutant genes selected after CBR-2092 exposure for 7 days; format: functional; settings: CB1954, 168 h; outline: as §2
Staphylococcus aureus [28] = assay: Inhibition of protein synthesis in Staphylococcus aureus CB190 assessed as decrease in L-[3,4,5-3H]leucine incorporation at 0.032 ug/ml; format: functional, organism-based
Staphylococcus aureus [29] = assay: Antimicrobial activity against Staphylococcus aureus CB814 harboring fluoroquinolone-resistant gyrA S84L and parC S80F mutant genes by broth microdilution method; format: functional; outline: as §2
Staphylococcus aureus [30] = assay: Antimicrobial activity against Staphylococcus aureus CB815 harboring rpoB H481Y, gyrA […] and parC S80F mutant genes; format: functional
Staphylococcus aureus [31] = assay: Antimicrobial activity against Staphylococcus aureus CB1887 harboring rpoB R484H, L520 deficient gyrA, […], R236 duplicated parC and parC H103Y mutant genes selected after ABT-719 exposure for 20 days; format: functional; settings: CB1887, 480 h
Staphylococcus aureus [32] = assay: Inhibition of protein synthesis in rifamycin-resistant Staphylococcus aureus CB370 harboring rpoB H481Y mutant gene assessed as L-[3,4,5-3H]leucine incorporation at 0.032 ug/ml; format: functional, organism-based; outline: as §3
Staphylococcus aureus [33] = assay: Antimicrobial activity against Staphylococcus aureus CB370 harboring rifampin-resistant rpoB H481Y mutant gene by broth microdilution method; format: functional; outline: as §2
Staphylococcus aureus [34] = assay: Antimicrobial activity against Staphylococcus aureus CB808 harboring quinolone-resistant parC S80F mutant gene by broth microdilution method; format: functional; outline: as §2
Staphylococcus aureus [35] = assay: Antimicrobial activity against rifampin-sensitive Staphylococcus aureus CB190 harboring rpoB Q468L mutant gene by broth microdilution method; format: functional; outline: as §2
Staphylococcus aureus [36] = assay: Antimicrobial activity against rifampin-sensitive Staphylococcus aureus CB190 harboring rpoB H481Y mutant gene by broth microdilution method; format: functional; outline: as §2
Staphylococcus aureus [37] = assay: Antimicrobial activity against rifampin-sensitive Staphylococcus aureus CB190 harboring rpoB Q468K mutant gene by broth microdilution method; format: functional; outline: as §2
Staphylococcus aureus [38] = assay: Inhibition of cell wall synthesis in Staphylococcus aureus CB190 assessed as decrease in [2,3-3H]D-alanine incorporation at 0.032 ug/ml; format: functional, organism-based
Staphylococcus aureus [39] = assay: Inhibition of RNA synthesis in quinolone-resistant Staphylococcus aureus CB814 harboring gyrA S84L and parC S80F mutant genes assessed as decrease in [5,6-3H]uridine incorporation at 0.032 ug/ml; format: functional, organism-based; outline: as §1
Staphylococcus aureus [40] = assay: Antimicrobial activity against Staphylococcus aureus CB190 by broth microdilution method; format: functional
Staphylococcus aureus [41] = assay: Inhibition of RNA synthesis in Staphylococcus aureus CB190 assessed as decrease in [5,6-3H]uridine incorporation at 0.032 ug/ml; format: functional, organism-based
Staphylococcus aureus [42] = assay: Antimicrobial activity against Staphylococcus aureus CB814 harboring […] and parC S80F mutant genes; format: functional
[43] = Inhibition of Staphylococcus aureus wild-type RNA polymerase RpoB
Outline: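 Recombinant S. aureus σA RNA polymerase holoenzyme in a single-round transcription assay using the pGL2B-T7A1-G-less template. The 272-nucleotide G-less RNA product was quantified by gel electrophoresis. IC50 is the concentration halving the product formed without test agent.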

In the case of `CO[C@H]1/C=C/O[C@@]2(C)Oc3c(C)c(O)c4c(O)c(c(/C=N/N5CCN(C)CC5)c(O)c4c3C2=O)NC(=O)/C(C)=C\C=C\[C@H](C)[C@H](O)[C@@H](C)[C@@H](O)[C@@H](C)[C@H](OC(C)=O)[C@@H]1C` [RIFAMPIN], the Activity (Staphylococcus aureus [1]) is reported as “inactive”, the MIC (Staphylococcus aureus [2]) is reported as > 250 µg/mL and the MIC (Staphylococcus aureus [3]) is reported as 32 µg/mL (≈ 38.9 µM). The MIC (Staphylococcus aureus [4]) was > 250 µg/mL, the IC50 [5] was > 25000 nM and the MIC (Staphylococcus aureus [6]) was > 64 µg/mL. The MIC (Staphylococcus aureus [7]) was > 250 µg/mL, the Activity (Staphylococcus aureus [8]) was “inactive” and the MIC (Staphylococcus aureus [9]) was 1 µg/mL (≈ 1.22 µM). The MIC (Staphylococcus aureus [10]) was 8 µg/mL (≈ 9.72 µM), the Activity (Staphylococcus aureus [11]) was “Active” and the MIC (Staphylococcus aureus [12]) was 0.25 µg/mL (≈ 0.304 µM). The MIC (Staphylococcus aureus [13]) was 2 µg/mL (≈ 2.43 µM), the Activity (Staphylococcus aureus [14]) was “inactive” and the MIC (Staphylococcus aureus [15]) was > 250 µg/mL. The MIC (Staphylococcus aureus [16]) was > 125 µg/mL, the MIC (Staphylococcus aureus [17]) was 16 µg/mL (≈ 19.4 µM) and the Activity (Staphylococcus aureus [18]) was “Active”. For the same compound, the MIC (Staphylococcus aureus [19]) was 2 µg/mL (≈ 2.43 µM), the MIC (Staphylococcus aureus [20]) was > 250 µg/mL and the Activity (Staphylococcus aureus [21]) was “Active”. The Activity (Staphylococcus aureus [22]) was “Active”, the MIC (Staphylococcus aureus [23]) was 0.008 µg/mL (≈ 0.00972 µM) and the MIC (Staphylococcus aureus [24]) was > 250 µg/mL. The MIC (Staphylococcus aureus [25]) was > 250 µg/mL, the MIC (Staphylococcus aureus [26]) was 0.008 µg/mL (≈ 0.00972 µM) and the MIC (Staphylococcus aureus [27]) was > 125 µg/mL. For the same compound, the Activity (Staphylococcus aureus [28]) was “Active”, the MIC (Staphylococcus aureus [29]) was 0.008 µg/mL (≈ 0.00972 µM) and the MIC (Staphylococcus aureus [30]) was > 125 µg/mL. For the same compound, the MIC (Staphylococcus aureus [31]) was > 250 µg/mL, the Activity (Staphylococcus aureus [32]) was “inactive” and the MIC (Staphylococcus aureus [33]) was > 250 µg/mL. The MIC (Staphylococcus aureus [34]) was 0.008 µg/mL (≈ 0.00972 µM), the MIC (Staphylococcus aureus [35]) was > 64 µg/mL and the MIC (Staphylococcus aureus [36]) was > 64 µg/mL. For the same compound, the MIC (Staphylococcus aureus [37]) was > 64 µg/mL, the Activity (Staphylococcus aureus [38]) was “Active” and the Activity (Staphylococcus aureus [39]) was “Active”. The MIC (Staphylococcus aureus [40]) was 0.008 µg/mL (≈ 0.00972 µM), the Activity (Staphylococcus aureus [41]) was “Active” and the MIC (Staphylococcus aureus [42]) was 0.008 µg/mL (≈ 0.00972 µM). The IC50 [43] was 15 nM.
